Active and inactive are the calls of the source. The calls are words filed in the database; no cut-off is given here.
What was measured:
Mus musculus [1] = assay: Antidiabetic activity in glucose-stimulated db/db mouse assessed as increase in GLP-1 level secretion at 50 mg/kg, po after 10 mins; assay type: functional
Summary of the method: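 Male db/db mice received a single oral dose of 50 mg/kg, followed by a glucose load. Plasma active GLP-1 measured in pg/ml at 10 min after glucose.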

[2] = Toxicity in female Wistar rat assessed as ratio of thymus to body weight at 100 mg/kg, po after 28 days (reference value: 0.260 +/- 0.025); assay type: organism-based; conditions: in vivo, 672 h, time 28 day
[3] = Toxicity in male Wistar rat assessed as ALP level at 100 mg/kg, po after 28 days (reference value: 174.77 +/- 25.42 U/L); assay type: organism-based; conditions: in vivo, 672 h, time 28 day
[4] = Toxicity in female Wistar rat assessed as ALT level at 200 mg/kg, po after 28 days (reference value: 21.28 +/- 2.31 U/L); assay type: organism-based; conditions: in vivo, 672 h, time 28 day
[5] = Toxicity in male Wistar rat assessed as ratio of brain to body weight at 400 mg/kg, po after 28 days (reference value: 0.766 +/- 0.038); assay type: organism-based; conditions: in vivo, 672 h, time 28 day
[6] = Toxicity in male Wistar rat assessed as ratio of kidney to body weight at 400 mg/kg, po after 28 days (reference value: 0.787 +/- 0.078); assay type: organism-based; conditions: in vivo, 672 h, time 28 day
[7] = Toxicity in female Wistar rat assessed as urea level at 100 mg/kg, po after 28 days (reference value: 48.09 +/- 5.3 mg/dl); assay type: organism-based; conditions: in vivo, 672 h, time 28 day
[8] = Toxicity in female Wistar rat assessed as creatinine level at 100 mg/kg, po after 28 days (reference value: 0.6 +/- 0.04 mg/dl); assay type: organism-based; conditions: in vivo, 672 h, time 28 day
[9] = Toxicity in male Wistar rat assessed as ratio of thymus to body weight at 400 mg/kg, po after 28 days (reference value: 0.148 +/- 0.023); assay type: organism-based; conditions: in vivo, 672 h, time 28 day
[10] = Toxicity in female Wistar rat assessed as ratio of uterus to body weight at 100 mg/kg, po after 28 days (reference value: 0.335 +/- 0.108); assay type: organism-based; conditions: in vivo, 672 h, time 28 day
[11] = Toxicity in female Wistar rat assessed as glucose level at 400 mg/kg, po after 28 days (reference value: 78.4 +/- 8.36 mg/dl); assay type: organism-based; conditions: in vivo, 672 h, time 28 day
[12] = Toxicity in female Wistar rat assessed as urea level at 400 mg/kg, po after 28 days (reference value: 48.09 +/- 5.3 mg/dl); assay type: organism-based; conditions: in vivo, 672 h, time 28 day
[13] = Toxicity in male Wistar rat assessed as ratio of epididymides to body weight at 400 mg/kg, po after 28 days (reference value: 0.361 +/- 0.028); assay type: organism-based; conditions: in vivo, 672 h, time 28 day
[14] = Toxicity in female Wistar rat assessed as glucose level at 100 mg/kg, po after 28 days (reference value: 78.4 +/- 8.36 mg/dl); assay type: organism-based; conditions: in vivo, 672 h, time 28 day
[15] = Cmax in Beagle dog at 10 mg/kg, po up to 24 hrs; assay type: ADME, organism-based, Canis lupus familiaris; design: route oral, dose 10 mg/kg, time <=24; conditions: in vivo
Summary of the method: (§1)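 Single oral dose at 10 mg/kg given to male Wistar rats and to Beagle dogs; bioavailability also determined in both species.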

[16] = Toxicity in female Wistar rat assessed as ALP level at 400 mg/kg, po after 28 days (reference value: 100.14 +/- 21.98 U/L); assay type: organism-based; conditions: in vivo, 672 h, time 28 day
[17] = Toxicity in male Wistar rat assessed as ratio of liver to body weight at 400 mg/kg, po after 28 days (reference value: 3.142 +/- 0.231); assay type: organism-based; conditions: in vivo, 672 h, time 28 day
[18] = Toxicity in male Wistar rat assessed as ALT level at 200 mg/kg, po after 28 days (reference value: 30.47 +/- 2.63 U/L); assay type: organism-based; conditions: in vivo, 672 h, time 28 day
[19] = Toxicity in female Wistar rat assessed as glucose level at 200 mg/kg, po after 28 days (reference value: 78.4 +/- 8.36 mg/dl); assay type: organism-based; conditions: in vivo, 672 h, time 28 day
[20] = Toxicity in male Wistar rat assessed as albumin level at 400 mg/kg, po after 28 days (reference value: 3.56 +/- 0.08 g.dl); assay type: organism-based; conditions: in vivo, 672 h, time 28 day
[21] = Toxicity in male Wistar rat assessed as ratio of spleen to body weight at 100 mg/kg, po after 28 days (reference value: 0.206 +/- 0.026); assay type: organism-based; conditions: in vivo, 672 h, time 28 day
[22] = Toxicity in female Wistar rat assessed as ALT level at 100 mg/kg, po after 28 days (reference value: 21.28 +/- 2.31 U/L); assay type: organism-based; conditions: in vivo, 672 h, time 28 day
[23] = Toxicity in male Wistar rat assessed as albumin level at 200 mg/kg, po after 28 days (reference value: 3.56 +/- 0.08 g.dl); assay type: organism-based; conditions: in vivo, 672 h, time 28 day
[24] = Toxicity in male Wistar rat assessed as ratio of spleen to body weight at 400 mg/kg, po after 28 days (reference value: 0.206 +/- 0.026); assay type: organism-based; conditions: in vivo, 672 h, time 28 day
Mus musculus [25] = assay: Antidiabetic activity in glucose-stimulated db/db mouse assessed as increase in glucose dependent insulin secretion at 50 mg/kg, po after 10 to 30 mins; assay type: functional, organism-based; conditions: time 10-30 min
[26] = Half life in Beagle dog at 10 mg/kg, po up to 24 hrs; assay type: ADME, organism-based, Canis lupus familiaris; conditions: in vivo; summary of the method: as §1
[27] = Toxicity in female Wistar rat assessed as mortality up to 400 mg/kg, po after 28 days; assay type: organism-based; conditions: in vivo, 672 h, time 28 day
Summary of the method: (§2)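 Repeated-dose oral toxicity by gavage in Wistar rats, 10 males and 10 females per group, given 100, 200 or 400 mg/kg once daily for 28 days. Endpoints were clinical signs, mortality, neurobehaviour, food intake, ophthalmic examination and body weight. Animals were sacrificed on day 29 for blood biochemistry, organ-to-body weight ratios and histopathology.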

[28] = Toxicity in female Wistar rat assessed as ratio of liver to body weight at 100 mg/kg, po after 28 days (reference value: 3.219 +/- 0.221); assay type: organism-based; conditions: in vivo, 672 h, time 28 day
[29] = Toxicity in female Wistar rat assessed as ratio of kidney to body weight at 400 mg/kg, po after 28 days (reference value: 0.801 +/- 0.071); assay type: organism-based; conditions: in vivo, 672 h, time 28 day
[30] = Toxicity in female Wistar rat assessed as ALP level at 200 mg/kg, po after 28 days (reference value: 100.14 +/- 21.98 U/L); assay type: organism-based; conditions: in vivo, 672 h, time 28 day
[31] = Toxicity in female Wistar rat assessed as change in survival at 100 to 400 mg/kg, po after 28 days; assay type: organism-based; conditions: in vivo, 672 h, dose 100-400 mg/kg, time 28 day; summary of the method: as §2
[32] = Toxicity in male Wistar rat assessed as glucose level at 400 mg/kg, po after 28 days (reference value: 89.02 +/- 13.41 mg/dl); assay type: organism-based; conditions: in vivo, 672 h, time 28 day
[33] = Toxicity in female Wistar rat assessed as creatinine level at 200 mg/kg, po after 28 days (reference value: 0.6 +/- 0.04 mg/dl); assay type: organism-based; conditions: in vivo, 672 h, time 28 day
[34] = Toxicity in male Wistar rat assessed as ratio of epididymides to body weight at 200 mg/kg, po after 28 days (reference value: 0.361 +/- 0.028); assay type: organism-based; conditions: in vivo, 672 h, time 28 day

## Cc1c(Oc2cccc(/C=C3\SC(=O)NC3=O)c2)ncnc1OC1CCN(C(=O)OC(C)(C)C)CC1
Mus musculus [1]
  fold change (FC): 2.6
[2]
  Ratio: 0.241
[3]
  Activity: 152.22 U/L
[4]
  Activity: 22.2 U/L
[5]
  Ratio: 0.809
[6]
  Ratio: 0.845
[7]
  Activity: 47.84 mg/dL
[8]
  Activity: 0.63 mg/dL
[9]
  Ratio: 0.196
[10]
  Ratio: 0.345
[11]
  Activity: 76.54 mg/dL
[12]
  Activity: 43.2 mg/dL
[13]
  Ratio: 0.365
[14]
  Activity: 79.83 mg/dL
[15]
  Cmax: 1050 ng/mL
[16]
  Activity: 100.97 U/L
[17]
  Ratio: 3.22
[18]
  Activity: 30.15 U/L
[19]
  Activity: 82.1 mg/dL
[20]
  Activity: 3.54 g/dL
[21]
  Ratio: 0.222
[22]
  Activity: 22.37 U/L
[23]
  Activity: 3.61 g/dL
[24]
  Ratio: 0.211
Mus musculus [25]
  Activity: Active
[26]
  half-life: 19.3 h
[27]
  Activity: Non-Toxic
[28]
  Ratio: 3.243
[29]
  Ratio: 0.806
[30]
  Activity: 91.73 U/L
[31]
  Activity: Non-Toxic
[32]
  Activity: 82.17 mg/dL
[33]
  Activity: 0.66 mg/dL
[34]
  Ratio: 0.406

— ChEMBL document CHEMBL4732226, “Discovery of a potent G-protein-coupled receptor 119 agonist for the treatment of type 2 diabetes” (Bioorg Med Chem, 2021)
